Results from ChEMBL document CHEMBL3351311 (ACS Med Chem Lett, 2014).
In brackets after ≈: the same amount, converted by molar mass.

Legend:
Salmonella typhimurium = assay: Mutagenicity in Salmonella typhimurium at <125 ug/mL by Ames-2 test; assay type: toxicity, organism-based; details: salmonella enterica subsp. enterica serovar typhimurium
Method in brief: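 In vitro colorimetric bacterial mutagenicity assay, adapted from the AMESII Mutagenicity Assay kit.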

Rattus norvegicus [1] = assay: In-vivo occupancy at PDE2 in sc dosed Wistar rat brain using [3H]labeled compound in presence of 2.5 mg/kg, sc PDE10 inhibitor MP10; assay type: functional, organism-based; set-up: dose 2.5 mg/kg, route subcutaneous
Method in brief: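 Male Wistar rats (n = 3 per dose) were dosed s.c., co-administered with MP10 at 2.5 mg/kg s.c. Ex vivo autoradiography was done on brain slices with the tritiated compound. Occupancy is the inhibition of specific [3H] binding relative to vehicle-treated animals, and ED50 was derived against dose.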

Rattus norvegicus [2] = assay: Effect on cAMP levels in Wistar rat striatum at 10 mg/kg, sc after 1 hr; assay type: functional; details: route subcutaneous
[3] = Ratio of drug level in brain to plasma of Sprague-Dawley rat at 10 mg/kg, sc after 1 hr; assay type: ADME, organism-based; set-up: dose 10 mg/kg, route subcutaneous; details: read-out: BPR
Method in brief: (§1)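 Male Sprague-Dawley rats, fed (n = 3), dosed 10 mg/kg s.c. at 1 mg/mL in 20% HP-β-CD, pH 7.0. Plasma (ng/mL) and brain (ng/g) levels were measured at 0.5, 1, 2, 4, 7 and 24 h, each with SD. The brain/plasma ratio is computed at each time point.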

[4] = molecular target: 3',5'-cyclic-AMP phosphodiesterase 4D (Homo sapiens, UniProt Q08499); assay: Inhibition of human PDE4D by scintillation counting method
Method in brief: (§2)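 IC50 values were calculated from experiments each run at eight concentrations.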

[5] = Ratio of drug level in brain to plasma of Sprague-Dawley rat at 10 mg/kg, sc after 2 hrs; assay type: ADME, organism-based; set-up: dose 10 mg/kg, route subcutaneous; details: read-out: BPR; method in brief: as §1
Cytochrome P450 3A4 = Cytochrome P450 3A4 (Homo sapiens, UniProt P08684); assay: Inhibition of CYP3A4 in human liver microsomes; assay type: ADME
Method in brief: (§3)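 CYP2C19 and 3A4 were tested in a human liver microsomal CYP inhibition assay, with IC50 determination.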

[6] = molecular target: High affinity 3',5'-cyclic-AMP phosphodiesterase 7A (Homo sapiens, UniProt Q13946)
[7] = AUC (0 to infinity) in Sprague-Dawley rat at 2.5 mg/kg, iv; assay type: ADME, organism-based; set-up: time infinity, dose 2.5 mg/kg, route intravenous; details: plasma
Method in brief: (§4)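 Rats received 2.5 mg/kg i.v. Plasma kinetic parameters (t1/2, Cl, Vdss, AUC0-inf) are reported as mean (SD).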

[8] = AUC (0 to infinity) in Sprague-Dawley rat at 10 mg/kg, sc; assay type: ADME, organism-based; set-up: time infinity, dose 10 mg/kg, route subcutaneous; details: plasma
Method in brief: (§5)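 Male Sprague-Dawley rats, fed (n = 3), given 10 mg/kg s.c. as a 1 mg/mL solution in 20% HP-β-CD, pH 7.0. Plasma kinetic parameters are reported as mean (SD).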

Brain = assay: Drug level in Sprague-Dawley rat brain at 10 mg/kg, sc after 24 hrs; assay type: ADME, organism-based; set-up: dose 10 mg/kg, route subcutaneous; details: in vivo, BLD = below limit of detection; method in brief: as §1
Plasma [9] = assay: Free drug concentration in Sprague-Dawley rat brain at 10 mg/kg, sc after 1 hr; assay type: ADME, organism-based; set-up: dose 10 mg/kg, route subcutaneous; details: in vivo
Method in brief: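 Free brain level at 1 h after a 10 mg/kg s.c. dose. Total brain concentration was corrected with the measured unbound brain fraction (Fub) and the unbound fraction to plasma proteins (Fup).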

[10] = Ratio of drug level in brain to plasma of Sprague-Dawley rat at 10 mg/kg, sc after 7 hrs; assay type: ADME, organism-based; set-up: dose 10 mg/kg, route subcutaneous; details: read-out: BPR; method in brief: as §1
[11] = Ratio of drug level in brain to plasma of Sprague-Dawley rat at 10 mg/kg, sc after 0.5 hrs; assay type: ADME, organism-based; set-up: dose 10 mg/kg, route subcutaneous; details: read-out: BPR; method in brief: as §1
[12] = Volume of distribution at steady state in Sprague-Dawley rat at 2.5 mg/kg, iv; assay type: ADME, organism-based; set-up: dose 2.5 mg/kg, route intravenous; details: in vivo, read-out: Vdss
Method in brief: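 Rats received an intravenous injection at 2.5 mg/kg. Plasma kinetics were followed and parameters reported as mean (SD).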

[13] = molecular target: Dual specificity calcium/calmodulin-dependent 3',5'-cyclic nucleotide phosphodiesterase 1A (Homo sapiens, UniProt P54750); assay: Inhibition of human PDE1A by scintillation counting method; method in brief: as §2
[14] = molecular target: Dual 3',5'-cyclic-AMP and -GMP phosphodiesterase 11A (Homo sapiens, UniProt Q9HCR9); assay: Inhibition of human PDE11A4 expressed in Sf9 cells by scintillation counting method; method in brief: as §2
Cytochrome P450 2C19 = Cytochrome P450 2C19 (Homo sapiens, UniProt P33261); assay: Inhibition of CYP2C19 in human liver microsomes; assay type: ADME; method in brief: as §3
[15] = Stability in rat liver microsomes assessed as parent compound remaining after 15 mins; assay type: ADME; details: read-out: Stability
Method in brief: (§6)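 Incubated with human or rat liver microsomes for 15 min. Result is the percent of parent compound remaining.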

Plasma [16] = assay: Plasma concentration in Sprague-Dawley rat at 10 mg/kg, sc after 24 hrs; assay type: ADME, organism-based; set-up: dose 10 mg/kg, route subcutaneous; details: in vivo, BLD = below limit of detection; method in brief: as §1
[17] = molecular target: cGMP-inhibited 3',5'-cyclic phosphodiesterase 3B (Homo sapiens, UniProt Q13370); assay: Inhibition of human PDE3B by scintillation counting method; method in brief: as §2
[18] = Ratio of drug level in brain to plasma of Sprague-Dawley rat at 10 mg/kg, sc after 4 hrs; assay type: ADME, organism-based; set-up: dose 10 mg/kg, route subcutaneous; details: read-out: BPR; method in brief: as §1
[19] = Unbound fraction in Sprague-Dawley rat plasma at 10 mg/kg, sc; assay type: ADME, organism-based; set-up: dose 10 mg/kg, route subcutaneous
[20] = Half life in Sprague-Dawley rat at 2.5 mg/kg, iv; assay type: ADME, organism-based; set-up: dose 2.5 mg/kg, route intravenous; details: in vivo; method in brief: as §4
[21] = Clearance in Sprague-Dawley rat at 2.5 mg/kg, iv; assay type: ADME, organism-based; set-up: dose 2.5 mg/kg, route intravenous; details: in vivo; method in brief: as §4
Rattus norvegicus [22] = assay: Increase in cGMP levels in Wistar rat striatum at 10 mg/kg, sc after 1 hr; assay type: functional; details: route subcutaneous
Method in brief: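 Rats were dosed 10 mg/kg s.c., and striatal cGMP was measured 1 h later against vehicle-dosed animals. Five independent experiments were run (n = 4–5 each), reported as % of vehicle with range.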

[23] = Formulatability in 10% beta-HP-CD at pH 3.6; assay type: physicochemical; details: read-out: Activity
Method in brief: (§7)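 Formulatability in mg/mL, tested in three vehicles: water at pH 3.6, 10% β-HP-CD at pH 3.6, and 20% HP-β-CD at pH 7.0.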

[24] = Formulatability in 20% beta-HP-CD at pH 7.0; assay type: physicochemical; details: read-out: Activity; method in brief: as §7
[25] = Cmax in Sprague-Dawley rat at 10 mg/kg, sc; assay type: ADME, organism-based; set-up: dose 10 mg/kg, route subcutaneous; details: in vivo; method in brief: as §5
[26] = Stability in human liver microsomes assessed as parent compound remaining after 15 mins; assay type: ADME; details: read-out: Stability; method in brief: as §6
Phosphodiesterase 6 = assay: Inhibition of human PDE6AB expressed in Sf9 cells by scintillation counting method; method in brief: as §2
[27] = Unbound fraction in Sprague-Dawley rat brain at 10 mg/kg, sc; assay type: ADME, organism-based; set-up: dose 10 mg/kg, route subcutaneous
[28] = molecular target: High affinity cGMP-specific 3',5'-cyclic phosphodiesterase 9A (Homo sapiens, UniProt O76083)
[29] = Formulatability in water at pH 3.6; assay type: physicochemical; details: read-out: Activity; method in brief: as §7
[30] = molecular target: cGMP-specific 3',5'-cyclic phosphodiesterase (Homo sapiens, UniProt O76074); assay: Inhibition of human PDE5A3 expressed in Sf9 cells by scintillation counting method; method in brief: as §2
[31] = Tmax in Sprague-Dawley rat at 10 mg/kg, sc; assay type: ADME, organism-based; set-up: dose 10 mg/kg, route subcutaneous; details: in vivo
Method in brief: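 Fed male Sprague-Dawley rats (n = 3) were dosed subcutaneously at 10 mg/kg, formulated at 1 mg/mL in 20% HP-β-CD, pH 7.0. Plasma kinetics were followed and reported as mean (SD).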

[32] = Half life in Sprague-Dawley rat at 10 mg/kg, sc; assay type: ADME, organism-based; set-up: dose 10 mg/kg, route subcutaneous; details: in vivo; method in brief: as §5
[33] = Drug level in rat brain at 10 mg/kg, po after 30 mins; assay type: ADME, organism-based; set-up: dose 10 mg/kg, route oral; details: read-out: Drug uptake
[34] = Ratio of drug level in brain to plasma in rat at 10 mg/kg, po after 30 mins; assay type: ADME, organism-based; set-up: dose 10 mg/kg, route oral; details: read-out: BPR
[35] = Plasma concentration in rat at 10 mg/kg, po after 30 mins; assay type: ADME, organism-based; set-up: dose 10 mg/kg, route oral
[36] = Selectivity index, ratio of IC50 for rat PDE10A to IC50 for human PDE2A
[37] = molecular target: T1, cAMP and cAMP-inhibited cGMP 3',5'-cyclic phosphodiesterase 10A (Rattus norvegicus, UniProt Q9QYJ6); assay: Inhibition of rat PDE10A expressed in Sf9 cells incubated for 60 mins using [3H]-cAMP substrate by scintillation counting method
T1 sequence (Q9QYJ6 whole entry): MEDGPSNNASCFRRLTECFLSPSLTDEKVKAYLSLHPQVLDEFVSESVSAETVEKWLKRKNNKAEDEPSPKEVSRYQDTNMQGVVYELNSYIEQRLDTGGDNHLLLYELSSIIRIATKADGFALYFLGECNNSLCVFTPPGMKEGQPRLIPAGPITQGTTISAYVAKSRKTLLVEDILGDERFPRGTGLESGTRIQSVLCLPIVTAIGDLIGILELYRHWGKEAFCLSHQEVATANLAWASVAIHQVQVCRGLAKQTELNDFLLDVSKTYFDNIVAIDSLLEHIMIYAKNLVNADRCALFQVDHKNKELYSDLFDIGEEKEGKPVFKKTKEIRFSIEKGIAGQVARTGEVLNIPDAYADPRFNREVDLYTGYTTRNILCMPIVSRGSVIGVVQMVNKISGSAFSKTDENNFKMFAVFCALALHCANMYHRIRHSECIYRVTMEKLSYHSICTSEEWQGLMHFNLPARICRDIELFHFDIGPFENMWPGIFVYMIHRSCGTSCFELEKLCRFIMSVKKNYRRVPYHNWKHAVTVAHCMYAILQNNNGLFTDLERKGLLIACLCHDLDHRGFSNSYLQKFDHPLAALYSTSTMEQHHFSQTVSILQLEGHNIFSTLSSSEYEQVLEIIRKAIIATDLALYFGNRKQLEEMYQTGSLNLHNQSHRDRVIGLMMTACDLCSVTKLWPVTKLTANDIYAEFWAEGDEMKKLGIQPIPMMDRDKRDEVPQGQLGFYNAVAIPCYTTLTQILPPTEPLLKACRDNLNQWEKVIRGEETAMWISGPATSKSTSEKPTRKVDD

Dual specificity calcium/calmodulin-dependent 3',5'-cyclic nucleotide phosphodiesterase 1A, sequence (P54750 whole entry): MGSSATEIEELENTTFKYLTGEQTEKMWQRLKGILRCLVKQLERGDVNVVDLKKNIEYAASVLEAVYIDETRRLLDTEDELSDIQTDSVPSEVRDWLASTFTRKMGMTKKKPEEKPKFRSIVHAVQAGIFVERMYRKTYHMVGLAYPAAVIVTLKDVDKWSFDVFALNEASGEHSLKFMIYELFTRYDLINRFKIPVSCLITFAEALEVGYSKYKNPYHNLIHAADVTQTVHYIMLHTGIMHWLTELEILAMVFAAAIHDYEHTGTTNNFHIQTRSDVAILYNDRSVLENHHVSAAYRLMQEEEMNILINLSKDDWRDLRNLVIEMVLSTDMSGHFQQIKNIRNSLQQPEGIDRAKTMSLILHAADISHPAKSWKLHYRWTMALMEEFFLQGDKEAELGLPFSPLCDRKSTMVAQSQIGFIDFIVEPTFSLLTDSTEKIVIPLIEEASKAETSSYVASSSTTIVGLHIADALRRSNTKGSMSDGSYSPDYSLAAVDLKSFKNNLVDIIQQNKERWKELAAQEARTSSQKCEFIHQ
cGMP-inhibited 3',5'-cyclic phosphodiesterase 3B, sequence (Q13370 whole entry): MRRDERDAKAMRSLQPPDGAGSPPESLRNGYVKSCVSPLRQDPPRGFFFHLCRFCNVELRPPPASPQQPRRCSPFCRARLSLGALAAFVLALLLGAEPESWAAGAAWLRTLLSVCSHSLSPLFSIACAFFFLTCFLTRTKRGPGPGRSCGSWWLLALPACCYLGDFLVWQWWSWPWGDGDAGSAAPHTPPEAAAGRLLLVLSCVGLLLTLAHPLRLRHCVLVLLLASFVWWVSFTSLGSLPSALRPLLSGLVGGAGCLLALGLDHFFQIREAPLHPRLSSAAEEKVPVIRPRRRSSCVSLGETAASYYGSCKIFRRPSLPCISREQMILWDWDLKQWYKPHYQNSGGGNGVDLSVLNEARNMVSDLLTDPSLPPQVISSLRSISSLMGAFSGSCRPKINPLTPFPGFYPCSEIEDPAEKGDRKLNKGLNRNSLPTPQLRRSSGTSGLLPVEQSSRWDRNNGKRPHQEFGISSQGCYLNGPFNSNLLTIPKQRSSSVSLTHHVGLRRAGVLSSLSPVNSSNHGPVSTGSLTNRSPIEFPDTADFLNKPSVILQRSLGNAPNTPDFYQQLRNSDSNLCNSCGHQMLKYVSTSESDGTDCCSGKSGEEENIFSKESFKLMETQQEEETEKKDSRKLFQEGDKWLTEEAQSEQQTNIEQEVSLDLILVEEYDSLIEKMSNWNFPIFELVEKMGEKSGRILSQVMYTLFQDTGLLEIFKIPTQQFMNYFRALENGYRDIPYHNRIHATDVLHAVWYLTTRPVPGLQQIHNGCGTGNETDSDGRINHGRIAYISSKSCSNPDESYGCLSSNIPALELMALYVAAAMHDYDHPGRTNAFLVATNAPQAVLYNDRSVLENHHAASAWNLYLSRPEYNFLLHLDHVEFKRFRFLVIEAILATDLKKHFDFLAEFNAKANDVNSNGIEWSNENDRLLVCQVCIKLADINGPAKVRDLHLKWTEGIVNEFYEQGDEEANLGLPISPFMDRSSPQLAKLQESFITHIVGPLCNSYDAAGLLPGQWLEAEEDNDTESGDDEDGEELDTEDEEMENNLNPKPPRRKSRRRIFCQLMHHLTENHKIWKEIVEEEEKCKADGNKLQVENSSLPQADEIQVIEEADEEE
3',5'-cyclic-AMP phosphodiesterase 4D, sequence (Q08499 whole entry): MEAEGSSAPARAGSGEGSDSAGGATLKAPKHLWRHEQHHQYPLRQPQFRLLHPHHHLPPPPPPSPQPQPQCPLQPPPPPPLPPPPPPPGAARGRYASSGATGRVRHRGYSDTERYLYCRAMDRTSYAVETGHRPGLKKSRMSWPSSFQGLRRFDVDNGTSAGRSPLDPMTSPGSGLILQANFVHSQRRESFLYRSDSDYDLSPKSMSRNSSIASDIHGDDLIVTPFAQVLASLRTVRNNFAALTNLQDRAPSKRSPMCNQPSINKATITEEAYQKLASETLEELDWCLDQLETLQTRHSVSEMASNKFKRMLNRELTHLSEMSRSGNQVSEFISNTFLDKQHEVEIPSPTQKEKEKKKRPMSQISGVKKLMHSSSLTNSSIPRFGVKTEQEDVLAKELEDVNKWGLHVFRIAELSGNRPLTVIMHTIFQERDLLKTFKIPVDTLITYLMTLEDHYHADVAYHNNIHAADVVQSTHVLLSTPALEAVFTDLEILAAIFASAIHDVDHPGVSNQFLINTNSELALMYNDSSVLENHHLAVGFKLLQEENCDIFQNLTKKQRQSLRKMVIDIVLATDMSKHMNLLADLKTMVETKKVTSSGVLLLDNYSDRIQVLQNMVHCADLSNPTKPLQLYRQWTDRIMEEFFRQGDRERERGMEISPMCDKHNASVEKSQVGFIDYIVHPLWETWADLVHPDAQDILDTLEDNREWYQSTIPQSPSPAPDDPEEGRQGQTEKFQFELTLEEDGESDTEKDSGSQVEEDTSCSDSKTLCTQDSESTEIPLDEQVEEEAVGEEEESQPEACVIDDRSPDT
High affinity cGMP-specific 3',5'-cyclic phosphodiesterase 9A, sequence (O76083 whole entry): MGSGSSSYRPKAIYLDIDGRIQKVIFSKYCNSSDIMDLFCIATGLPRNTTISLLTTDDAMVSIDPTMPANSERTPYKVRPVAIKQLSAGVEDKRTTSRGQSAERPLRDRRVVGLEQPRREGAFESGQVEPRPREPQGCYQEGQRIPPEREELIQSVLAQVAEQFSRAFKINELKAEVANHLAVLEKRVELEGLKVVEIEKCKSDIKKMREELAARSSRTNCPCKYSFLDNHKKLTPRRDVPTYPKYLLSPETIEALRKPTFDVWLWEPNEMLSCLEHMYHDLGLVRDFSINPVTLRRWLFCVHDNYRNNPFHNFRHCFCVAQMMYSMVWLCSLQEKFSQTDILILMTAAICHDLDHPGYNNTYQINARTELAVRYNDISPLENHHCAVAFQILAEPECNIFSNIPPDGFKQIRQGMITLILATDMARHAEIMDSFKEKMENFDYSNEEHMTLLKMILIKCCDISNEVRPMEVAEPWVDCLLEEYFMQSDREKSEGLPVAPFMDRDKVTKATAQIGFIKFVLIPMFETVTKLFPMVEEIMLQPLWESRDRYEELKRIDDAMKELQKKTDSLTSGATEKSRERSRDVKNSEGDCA
Cytochrome P450 2C19, sequence (P33261 whole entry): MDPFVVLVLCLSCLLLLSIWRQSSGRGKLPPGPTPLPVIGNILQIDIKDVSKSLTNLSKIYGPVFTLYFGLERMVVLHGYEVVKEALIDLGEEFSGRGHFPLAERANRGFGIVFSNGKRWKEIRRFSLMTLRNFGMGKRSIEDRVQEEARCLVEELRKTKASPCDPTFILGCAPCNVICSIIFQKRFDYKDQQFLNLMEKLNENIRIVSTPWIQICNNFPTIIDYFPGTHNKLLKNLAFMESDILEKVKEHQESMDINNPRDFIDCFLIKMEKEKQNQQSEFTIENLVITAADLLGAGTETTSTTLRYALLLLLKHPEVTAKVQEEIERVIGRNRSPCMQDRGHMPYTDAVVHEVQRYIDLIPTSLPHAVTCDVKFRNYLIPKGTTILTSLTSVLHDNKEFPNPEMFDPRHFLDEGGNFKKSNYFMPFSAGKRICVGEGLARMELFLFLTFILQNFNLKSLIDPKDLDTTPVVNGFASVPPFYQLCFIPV
Cytochrome P450 3A4, sequence (P08684 whole entry): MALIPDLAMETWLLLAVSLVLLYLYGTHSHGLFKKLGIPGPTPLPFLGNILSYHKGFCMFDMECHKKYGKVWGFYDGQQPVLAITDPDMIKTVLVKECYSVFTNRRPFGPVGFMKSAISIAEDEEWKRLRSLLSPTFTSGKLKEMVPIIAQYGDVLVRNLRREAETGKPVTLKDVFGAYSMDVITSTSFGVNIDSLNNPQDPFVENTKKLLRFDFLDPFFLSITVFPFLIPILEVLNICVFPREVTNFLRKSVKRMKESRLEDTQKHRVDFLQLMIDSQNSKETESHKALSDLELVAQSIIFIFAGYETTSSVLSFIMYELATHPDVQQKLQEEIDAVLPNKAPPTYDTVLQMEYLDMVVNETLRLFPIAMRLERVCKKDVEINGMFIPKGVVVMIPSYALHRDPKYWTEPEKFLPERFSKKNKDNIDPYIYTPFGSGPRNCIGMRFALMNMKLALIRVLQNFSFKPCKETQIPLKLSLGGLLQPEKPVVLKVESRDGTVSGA
Dual 3',5'-cyclic-AMP and -GMP phosphodiesterase 11A, sequence (Q9HCR9 whole entry): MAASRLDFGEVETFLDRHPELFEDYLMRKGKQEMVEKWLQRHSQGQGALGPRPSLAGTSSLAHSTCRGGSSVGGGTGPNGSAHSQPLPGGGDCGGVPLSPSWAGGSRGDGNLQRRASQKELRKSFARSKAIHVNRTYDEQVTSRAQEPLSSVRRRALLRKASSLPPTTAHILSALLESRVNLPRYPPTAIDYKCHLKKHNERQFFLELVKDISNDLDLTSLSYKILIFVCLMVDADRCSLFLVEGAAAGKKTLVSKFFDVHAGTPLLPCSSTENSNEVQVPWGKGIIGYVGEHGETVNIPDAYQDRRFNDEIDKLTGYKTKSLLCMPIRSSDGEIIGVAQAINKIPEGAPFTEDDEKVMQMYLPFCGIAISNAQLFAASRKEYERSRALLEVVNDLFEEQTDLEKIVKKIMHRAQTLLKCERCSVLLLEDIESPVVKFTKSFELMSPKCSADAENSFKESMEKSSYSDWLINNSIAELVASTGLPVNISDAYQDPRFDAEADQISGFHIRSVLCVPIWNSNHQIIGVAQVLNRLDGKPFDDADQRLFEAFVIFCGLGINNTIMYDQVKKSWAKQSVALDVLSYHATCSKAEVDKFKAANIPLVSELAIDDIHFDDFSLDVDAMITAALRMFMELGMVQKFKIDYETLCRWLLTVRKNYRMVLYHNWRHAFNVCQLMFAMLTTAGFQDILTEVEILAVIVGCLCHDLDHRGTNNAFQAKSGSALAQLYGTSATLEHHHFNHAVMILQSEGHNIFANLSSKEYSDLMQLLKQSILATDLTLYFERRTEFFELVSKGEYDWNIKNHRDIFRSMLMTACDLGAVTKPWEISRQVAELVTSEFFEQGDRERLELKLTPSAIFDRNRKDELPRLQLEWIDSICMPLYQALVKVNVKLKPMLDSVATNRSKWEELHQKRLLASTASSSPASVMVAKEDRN

## CCCCOc1cncc(-c2nnc3c(C)nc4ccc(CN5CCOCC5)cc4n23)c1
Salmonella typhimurium
  Activity: Non-toxic
Rattus norvegicus [1]
  EC50: 0.021 µM
Rattus norvegicus [1]; sc, route subcutaneous
  ED50: 4.3 mg/kg
Rattus norvegicus [2]
  Activity: 109%
[3]
  Kp at 1 h: 1.1
[4]
  IC50: > 10 µM
[5]
  Kp at 2 h: 1.1
Cytochrome P450 3A4
  IC50: > 10 µM
[6]
  IC50: > 10 µM
[7]
  AUC(0-inf): 0.305 µg·h/mL
[8]
  AUC(0-inf): 1.67 µg·h/mL
Brain
  Drug uptake: BLD
Plasma [9]
  Drug uptake(free): 67 nM
[10]
  Kp at 7 h: 0.93
[11]
  Kp at 0.5 h: 1.4
[12]
  Vd: 2.7 L/kg
[13]
  IC50: > 10 µM
[14]
  IC50: 2.14 µM
Cytochrome P450 2C19
  IC50: > 10 µM
[15]
  remaining at 0.25 h: 0%
Plasma [16]
  Cp: BLD
[17]
  IC50: > 10 µM
[18]
  Kp at 4 h: 1.1
[19]
  fraction unbound: 0.31
[20]
  half-life: 18.6 min
[21]
  clearance: 7.8 L/h/kg
Rattus norvegicus [22]
  Activity: 251%
[23]
  solubility: 15 mg/mL (≈ 34.7 mM)
[24]
  solubility: 16 mg/mL (≈ 37 mM)
[25]
  Cmax: 0.658 µg/mL
[26]
  remaining at 0.25 h: 0%
Phosphodiesterase 6
  IC50: > 10 µM
[27]
  fraction unbound: 0.14
[28]
  IC50: > 10 µM
[29]
  solubility: 4 mg/mL (≈ 9.25 mM)
[30]
  IC50: > 10 µM
[31]
  Tmax: 40.2 min
[32]
  half-life: 60 min

## COc1ccc(Cc2nn3c([C@@H](CCCc4ccccc4)[C@@H](C)O)nc(C)c3c(=O)[nH]2)cc1OC
[33]
  concentration at 0.5 h: 3.6 ng/g
[34]
  Kp at 0.5 h: 0.05
[35]
  concentration at 0.5 h: 0.0729 µg/mL

## Cc1nc2ccc(CN3CCOCC3)cc2n2c(-c3ccccc3Cl)nnc12
[36]
  Ratio IC50: 13

## COc1ccc(Cl)c(-c2nnc3c(C)nc4ccc(CN5CCOCC5)cc4n23)c1
[37]
  IC50: 0.106 µM

## Cc1nc2ccc(CN3CCOCC3)cc2n2c(-c3cncc(OC(C)C)c3)nnc12
[37]
  IC50: > 10 µM
